We go through eight molecules from ChEMBL document CHEMBL3098016, “Biphenyl derivatives incorporating urea unit as novel VEGFR-2 inhibitors: design, synthesis and biological evaluation” (Bioorg Med Chem, 2014).

Assay [1] deals with Vascular endothelial growth factor receptor 2 (Homo sapiens, UniProt P35968). As to the kind of experiment: Inhibition of VEGFR2 (unknown origin) after 30 mins by HTRF assay.
A further assay relates to LoVo. Kind of assay: Antiproliferative activity against human LoVo cells after 48 hrs by MTT assay.
For the next assay, the system named is MDA-MB-231. As to the kind of experiment: Antiproliferative activity against human MDA-MB-231 cells after 48 hrs by MTT assay. Particulars: MDA-MB-231, 48 h. Type of assay: functional, cell-based. In short, it runs like this: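 Cells in exponential growth plated at 1 × 10⁴ cells/well and incubated 24 h at 37 °C. Compounds were then added at various concentrations for 48 h. MTT (5 mg/mL) was added, followed by 4 h at 37 °C. Supernatant was removed and formazan dissolved in DMSO, with absorbance read at 490 nm. IC50 in µM.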

Assay [2] is described as follows: Antiproliferative activity against human SH-SY5Y cells after 48 hrs by MTT assay.
Assay [3] is described as follows: Antiproliferative activity against human SGC7901 cells after 48 hrs by MTT assay. Particulars: SGC-7901, 48 h.
The next assay has as its system K562. Kind of assay: Antiproliferative activity against human K562 cells after 48 hrs by MTT assay. The following applies: K562, 48 h.

Vascular endothelial growth factor receptor 2, sequence (P35968 whole entry): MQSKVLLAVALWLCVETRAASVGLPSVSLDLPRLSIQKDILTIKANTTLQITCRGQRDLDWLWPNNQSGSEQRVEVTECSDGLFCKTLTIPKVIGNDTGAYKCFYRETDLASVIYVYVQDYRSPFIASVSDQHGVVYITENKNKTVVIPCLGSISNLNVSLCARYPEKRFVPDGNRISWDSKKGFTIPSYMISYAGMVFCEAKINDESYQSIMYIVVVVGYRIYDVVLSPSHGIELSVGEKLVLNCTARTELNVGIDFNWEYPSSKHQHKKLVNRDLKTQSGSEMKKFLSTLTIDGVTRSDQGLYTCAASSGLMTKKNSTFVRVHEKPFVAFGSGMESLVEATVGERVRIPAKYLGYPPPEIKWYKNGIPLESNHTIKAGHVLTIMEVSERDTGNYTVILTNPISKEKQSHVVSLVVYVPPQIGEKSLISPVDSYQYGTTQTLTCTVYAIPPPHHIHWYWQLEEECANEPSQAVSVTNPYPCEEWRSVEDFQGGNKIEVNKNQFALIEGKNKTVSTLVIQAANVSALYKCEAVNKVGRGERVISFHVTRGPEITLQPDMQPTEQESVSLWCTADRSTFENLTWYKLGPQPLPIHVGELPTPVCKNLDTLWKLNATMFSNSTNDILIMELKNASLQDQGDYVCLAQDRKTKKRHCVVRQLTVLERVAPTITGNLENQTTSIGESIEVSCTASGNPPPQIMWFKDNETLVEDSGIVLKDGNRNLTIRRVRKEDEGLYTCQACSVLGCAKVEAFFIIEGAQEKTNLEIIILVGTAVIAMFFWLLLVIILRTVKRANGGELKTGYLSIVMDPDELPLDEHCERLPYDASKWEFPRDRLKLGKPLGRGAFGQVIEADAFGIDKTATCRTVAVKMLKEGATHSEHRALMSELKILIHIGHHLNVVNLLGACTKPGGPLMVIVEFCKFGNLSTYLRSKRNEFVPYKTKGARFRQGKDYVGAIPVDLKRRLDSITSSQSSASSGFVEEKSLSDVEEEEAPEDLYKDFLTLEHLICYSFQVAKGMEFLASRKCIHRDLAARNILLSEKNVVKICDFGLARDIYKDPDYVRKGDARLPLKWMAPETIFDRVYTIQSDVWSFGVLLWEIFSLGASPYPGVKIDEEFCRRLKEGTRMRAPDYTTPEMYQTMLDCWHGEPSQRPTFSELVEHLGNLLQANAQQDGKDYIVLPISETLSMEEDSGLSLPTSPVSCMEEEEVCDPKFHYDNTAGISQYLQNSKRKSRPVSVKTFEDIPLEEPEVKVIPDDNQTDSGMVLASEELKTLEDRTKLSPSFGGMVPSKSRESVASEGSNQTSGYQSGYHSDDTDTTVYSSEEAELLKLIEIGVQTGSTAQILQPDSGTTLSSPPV

`CCN(CC)CCOc1ccc(NC(=O)Nc2cc(OC)c(OC)c(-c3ccc(C(C)=O)c(OC)c3)c2)cc1`: the IC50 in assay [1] was greater than 0.3 µM.

In assay [1], `COc1cc(-c2cc(NC(=O)Nc3ccc(OCCN(C)C)cc3)cc(OC)c2OC)ccc1C(C)=O` returned an IC50 greater than 0.3 µM. As to `CNC(=O)c1cc(Oc2ccc(NC(=O)Nc3ccc(Cl)c(C(F)(F)F)c3)cc2)ccn1` [SORAFENIB], the IC50 in the assay on LoVo came to 6.56 µM; with MDA-MB-231 it was 35 µM; in assay [2], 5.73 µM; in assay [3], 101 µM; in the assay on K562 it was 0.86 µM. In assay [1], `CCN(CC)CCOc1ccc(NC(=O)Nc2cc(OC)c(OC)c(-c3ccc(/C(C)=N/O)c(OC)c3)c2)c(C)c1` returned an IC50 greater than 0.3 µM. On to `COc1cc(-c2cc(NC(=O)Nc3ccc(OCCCN4CCOCC4)cc3)cc(OC)c2OC)ccc1C(C)=O`, for which the IC50 with LoVo worked out at 11.1 µM; in assay [2], 10.4 µM; in assay [3], 80.9 µM; in the assay with K562, 2.23 µM.

Consider `COc1cc(-c2cc(NC(=O)Nc3ccc(OCCN4CCOCC4)cc3)cc(OC)c2OC)ccc1C(C)=O`, for which, in assay [1], the IC50 was greater than 0.3 µM. The same measure, in the same setting: to `COc1cc(-c2cc(NC(=O)Nc3cc(OCCN4CCCCC4)ccc3C)cc(OC)c2OC)ccc1C(C)=O` belongs greater than 0.3 µM; to `COc1cc(-c2cc(NC(=O)Nc3ccc(OCCN(C)C)cc3C)cc(OC)c2OC)ccc1C(C)=O`, greater than 0.3 µM.
